{"source": "paper PMC5710753", "about": "(Biochemical pharmacology, 2017)", "key": {"[1]": {"assay_type": "in vivo, cynomolgus monkeys", "settings": "for time of maximal plasma level: after S230 30 mg/kg oral gavage", "method_in_brief": "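Three monkeys were gavaged with 30 mg/kg (4.4 mL/kg) of an ethanol stock diluted into 10 volumes of 20 mM NaHCO3. Heparinized blood was taken predose and at 1–24 h, and plasma was stored at −80 °C. Plasma was treated with MeOH and an indole internal standard, then C18 solid-phase extracted. Quantitation used RP-HPLC-UV (60–80% MeOH, 0.02% HOAc) by peak-area ratio to the internal standard, with identities confirmed by LC-MS/MS.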"}, "OXE receptor [2]": {"molecular_target": "T1, OXE receptor (Homo sapiens, UniProt Q8TDS5)", "T1 sequence (Q8TDS5 whole entry)": "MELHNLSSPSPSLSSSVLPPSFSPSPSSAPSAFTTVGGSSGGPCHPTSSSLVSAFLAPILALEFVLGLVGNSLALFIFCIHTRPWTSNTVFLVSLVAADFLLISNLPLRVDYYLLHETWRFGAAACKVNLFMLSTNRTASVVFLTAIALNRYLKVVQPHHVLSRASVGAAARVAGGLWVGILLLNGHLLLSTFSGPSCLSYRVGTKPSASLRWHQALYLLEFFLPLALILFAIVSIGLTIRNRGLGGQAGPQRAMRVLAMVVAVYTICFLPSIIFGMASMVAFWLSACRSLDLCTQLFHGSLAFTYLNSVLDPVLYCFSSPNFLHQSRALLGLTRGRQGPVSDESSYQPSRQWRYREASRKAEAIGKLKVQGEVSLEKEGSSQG", "settings": "S230 vs R230; cited from earlier work"}, "[3]": {"test": "Incubation with plasma or intact leukocytes", "assay_type": "in vitro ADME"}, "[4]": {"settings": "oral racemic 230; cited from earlier work"}, "OXE receptor [5]": {"tested_on": "OXE receptor", "settings": "feline; cited from earlier work"}, "OXE receptor [6]": {"tested_on": "OXE receptor", "settings": "cited from earlier work"}, "[7]": {"settings": "monkey liver microsomes + NADPH; cited from earlier work"}, "OXE receptor [8]": {"molecular_target": "T1, OXE receptor", "test": "Inhibition of 5-oxo-ETE-induced calcium mobilization in human neutrophils", "assay_type": "cell-based", "method_in_brief": "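Neutrophils isolated by dextran sedimentation and Ficoll-Paque centrifugation, loaded with indo-1 AM and held in a cuvette at 37 °C. Once baseline fluorescence was stable, the test compound was added, then 10 nM 5-oxo-ETE 2 min later, then digitonin (0.1% final) 1 min after that. Calcium response was read by spectrofluorometry.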"}}, "note": "Read-outs that look alike come from different tables or passages of the source.", "data": [{"smiles": "CCCCCCc1c(C(=O)C[C@H](C)CC(=O)O)c2cc(Cl)ccc2n1C", "note": "[S230, (S)-5-(5-chloro-2-hexyl-1-methyl-1H-indol-3-yl)-3-methyl-5-oxopentanoate]", "values": [{"measurement": "plasma concentration", "setting": "[1]; 8 h after S230 30 mg/kg oral", "result": "greater than 1.5 μM"}, {"measurement": "maximal plasma concentration", "setting": "[1]; S230 30 mg/kg oral gavage, at 1 h", "result": 32, "unit": "µM"}, {"measurement": "time of maximal plasma level", "setting": "[1]", "result": "≤ 1", "unit": "h"}, {"measurement": "plasma level as % of maximal concentration", "setting": "[1]; by 4 h after S230 30 mg/kg oral", "result": "about 11%"}, {"measurement": "plasma level as % of maximal concentration", "setting": "[1]; by 8 h after S230 30 mg/kg oral", "result": 5, "unit": "%"}, {"measurement": "potency relative to the R-enantiomer (R230)", "setting": "OXE receptor [2]", "result": "over 400 times"}]}, {"smiles": "CCCCCCc1c(C(=O)CC(C)CC(=O)O)c2cc(Cl)ccc2n1C", "note": "(stereo not shown) [compound 230, 5-(5-chloro-2-hexyl-1-methyl-1H-indol-3-yl)-3-methyl-5-oxopentanoate]", "values": [{"measurement": "formation of α-hydroxylation products", "setting": "[3]", "result": "Neither did we detect such products"}, {"measurement": "maximal plasma concentration", "setting": "[4]", "result": 87, "unit": "µM"}, {"measurement": "antagonist activity in cats", "setting": "OXE receptor [5]", "result": "only a weak antagonist"}, {"measurement": "antagonist activity in vitro in monkeys", "setting": "OXE receptor [6]", "result": "potent OXE receptor antagonist"}, {"measurement": "formation of α-OH-230", "setting": "[7]", "result": "did not detect α-OH-230"}]}, {"smiles": "CCCCC[C@@H](O)c1c(C(=O)C[C@H](C)CC(=O)O)c2cc(Cl)ccc2n1C", "note": "[x2, (S)-5-(5-chloro-2-((R)-1-hydroxyhexyl)-1-methyl-1H-indol-3-yl)-3-methyl-5-oxopentanoic acid]", "values": [{"measurement": "IC50", "setting": "OXE receptor [8]", "result": "> 10000", "unit": "nM"}, {"measurement": "peak area relative to the area of metabolite e", "setting": "[1]; all time points, plasma after S230 30 mg/kg oral, RP-HPLC", "result": "about 3%"}]}, {"smiles": "CCCCC[C@H](O)c1c(C(=O)C[C@H](C)CC(=O)O)c2cc(Cl)ccc2n1C", "note": "[y1, (S)-5-(5-chloro-2-((S)-1-hydroxyhexyl)-1-methyl-1H-indol-3-yl)-3-methyl-5-oxopentanoic acid]", "values": [{"measurement": "IC50", "setting": "OXE receptor [8]", "result": "1600 ± 300", "unit": "nM"}, {"measurement": "Tmax", "setting": "[1]; female, cynomolgus monkey, plasma, po, 30 mg/kg", "result": "≤ 1", "unit": "h"}]}, {"smiles": "CC(O)CCCCc1c(C(=O)C[C@H](C)CC(=O)O)c2cc(Cl)ccc2n1C", "note": "(stereo partly drawn) [ω2-OH-S230, (3S)-5-(5-chloro-2-(5-hydroxyhexyl)-1-methyl-1H-indol-3-yl)-3-methyl-5-oxopentanoate]", "values": [{"measurement": "time of maximal plasma level", "setting": "[1]", "result": "≤ 4", "unit": "h"}]}]}
